Measurements reported in ChEMBL document CHEMBL1122463, “2,3-dihydro-3-(1-pyrryl)spiro[benzofuran-2,4'-piperidine]s and 2,3-dihydro-3-(1-pyrryl)spiro[benzofuran-2,3'-pyrrolidine]s: novel antihypertensive agents” (1983).

Legend:
Type in all cases: functional, Blood
Rattus norvegicus [1] = species: Rattus norvegicus; assay: Oral hypotensive activity in spontaneously hypertensive rats by using tail-cuff method measured as change in systolic BP
Outline: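 Okamoto-Aoki spontaneously hypertensive rats. Compound suspended in distilled water with Tween 80, given po daily, screening dose 50 mg/kg, dose-response at 50, 30, 10 or 3 mg/kg unless stated. Systolic BP by tail-cuff plethysmography on day 1 predose and 2 h, day 3 predose and 2 h, and day 5 predose, 2 and 4 h. Reported as peak decrease on day 3 (or day 5) at 2 h ± SEM. n = 4 in screen, 4–8 per dose.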

Rattus norvegicus [2] = species: Rattus norvegicus; assay: Oral hypotensive activity in spontaneously hypertensive rats by using tail-cuff method measured as the initial BP
Outline: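 Okamoto-Aoki strain spontaneously hypertensive rats. Compounds were suspended in distilled water with Tween 80 and given orally every day at 50, 30, 10 or 3 mg/kg. Systolic BP was measured by tail-cuff plethysmography on day 1 (predose and 2 h), day 3 (predose and 2 h) and day 5 (predose, 2 and 4 h). The screen used 4 rats; dose-response used 4–8 rats per dose.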

Rattus norvegicus [3] = species: Rattus norvegicus; assay: Hypotensive activity in renal hypertensive rats by using tail-cuff method measured as initial BP
Outline: (§1)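 Renal hypertension made in male Sprague-Dawley rats (Grollman modification). Under pentobarbital (50 mg/kg ip), the right kidney was removed and silk sutures tied around both poles of the left kidney to constrict it. After 3 weeks, rats with systolic BP >150 mmHg were used. Compound given po daily to 4 rats. Systolic BP by tail-cuff plethysmography at the listed day/hour after dosing.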

Rattus norvegicus [4] = species: Rattus norvegicus; assay: Hypotensive activity in renal hypertensive rats by using tail-cuff method measured as BP on (3/0) day/h postdrug; outline: as §1
Rattus norvegicus [5] = species: Rattus norvegicus; assay: Hypotensive activity in renal hypertensive rats by using tail-cuff method measured as BP on (2/2) day/h postdrug; outline: as §1
Rattus norvegicus [6] = species: Rattus norvegicus; assay: Hypotensive activity in renal hypertensive rats by using tail-cuff method measured as BP on (2/0) day/h postdrug; outline: as §1
Rattus norvegicus [7] = species: Rattus norvegicus; assay: Hypotensive activity in renal hypertensive rats by using tail-cuff method measured as BP on (1/2) day/h postdrug; outline: as §1
Rattus norvegicus [8] = species: Rattus norvegicus; assay: Hypotensive activity in renal hypertensive rats by using tail-cuff method measured as BP on (3/2)day/h postdrug; outline: as §1

Structure (SMILES) | Delta blood pressure (Rattus norvegicus [1]) [mmHg] | BP (Rattus norvegicus [2]) [mmHg] | BP (Rattus norvegicus [3]) [mmHg] | BP (Rattus norvegicus [4]) [mmHg] | BP (Rattus norvegicus [5]) [mmHg] | BP (Rattus norvegicus [6]) [mmHg] | BP (Rattus norvegicus [7]) [mmHg] | BP (Rattus norvegicus [8]) [mmHg]
N/C(=N\O)N1CCC2(CC1)Oc1ccccc1C2n1cccc1 (stereo not given) | 24 | 209 |  |  |  |  |  | 
C[C@H](CS)C(=O)N1CCC[C@H]1C(=O)O [CAPTOPRIL] |  |  | 192 | 163 | 169 | 185 | 181 | 152
OCCN1CCC2(CC1)Oc1ccccc1C2n1cccc1 (stereo not given) | 39 | 170 |  |  |  |  |  | 
